Experimental data taken from ChEMBL document CHEMBL5214934, “A simplified analog of debromoaplysiatoxin lacking the B-ring of spiroketal moiety retains protein kinase C-binding and antiproliferative activities” (Bioorg Med Chem, 2022).
Calls of active or inactive are those of the source. No cut-off for these calls is given here.

What was measured:
NCI-H460 = experiment: Antiproliferative activity against human NCI-H460 cells after 48 hrs by SRB assay; assay type: functional
In short: (§1)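 Part of a 39-line human cancer cell panel. Cells plated in RPMI 1640 with 5% FBS and left to attach overnight, then exposed to compound at 10^-8 to 10^-4 M for 48 h. Growth measured by sulforhodamine B staining, absorbance at 525 nm, with a time-0 reading. % growth calculated against control from duplicate points. GI50 is the concentration giving 50% growth inhibition versus untreated control.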

[1] = molecular target: Protein kinase C alpha type (Homo sapiens, UniProt P17252); experiment: Inhibition of [3H]-PDBu binding to PKCalpha C1A domain (unknown origin) by competitive binding assay
In short: (§2)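 Synthetic PKCα-C1A (40 nM) or PKCδ-C1B (13.8 nM) peptide in 50 mM Tris-maleate (pH 7.4 at 4 °C). Mixture contained 20 nM [3H]PDBu (13.92 Ci/mmol), 50 µg/mL dioleoylphosphatidylserine, 3 mg/mL bovine γ-globulin and graded ligand. IC50 by logit analysis; Ki by Goldstein–Barrett equation from IC50 and [3H]PDBu Kd. Two independent experiments, triplicates each; log-scale mean with 95% CI.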

OVCAR-5 = experiment: Antiproliferative activity against human OVCAR-5 cells after 48 hrs by SRB assay; assay type: functional; conditions: OVCAR-5, read-out: pGI50 (converted); in short: as §1
SF-295 = experiment: Antiproliferative activity against human SF-295 cells after 48 hrs by SRB assay; assay type: functional; conditions: SF-295, read-out: pGI50 (converted); in short: as §1
A549 = experiment: Antiproliferative activity against human A549 cells after 48 hrs by SRB assay; assay type: functional; conditions: A549, read-out: pGI50 (converted); in short: as §1
St-4 = experiment: Antiproliferative activity against human St-4 cells after 48 hrs by SRB assay; assay type: functional; conditions: St-4, read-out: pGI50 (converted); in short: as §1
[2] = Antiproliferative activity against human HBC4 cells after 48 hrs by SRB assay; assay type: functional; conditions: HBC4, read-out: pGI50 (converted); in short: as §1
Homo sapiens = species: Homo sapiens; experiment: Ratio Ki for inhibition of [3H]-PDBu binding to PKCalpha C1A domain (unknown origin) to Ki for inhibition of [3H]-PDBu binding to PKCdelta C1B domain (unknown origin)
HCC 2998 = experiment: Antiproliferative activity against human HCC 2998 cells after 48 hrs by SRB assay; assay type: functional; conditions: HCC 2998, read-out: pGI50 (converted); in short: as §1
MKN-45 = experiment: Antiproliferative activity against human MKN-45 cells after 48 hrs by SRB assay; assay type: functional; in short: as §1
DMS-273 = experiment: Antiproliferative activity against human DMS-273 cells after 48 hrs by SRB assay; assay type: functional; conditions: DMS-273, read-out: pGI50 (converted); in short: as §1
MDA-MB-231 = experiment: Antiproliferative activity against human MDA-MB-231 cells after 48 hrs by SRB assay; assay type: functional; conditions: MDA-MB-231, read-out: pGI50 (converted); in short: as §1
[3] = molecular target: Protein kinase C delta type (Homo sapiens, UniProt Q05655); experiment: Inhibition of [3H]-PDBu binding to PKCdelta C1B domain (unknown origin) by competitive binding assay; in short: as §2
Chain of Protein kinase C delta type (Q05655 whole entry, the tested form may be a part): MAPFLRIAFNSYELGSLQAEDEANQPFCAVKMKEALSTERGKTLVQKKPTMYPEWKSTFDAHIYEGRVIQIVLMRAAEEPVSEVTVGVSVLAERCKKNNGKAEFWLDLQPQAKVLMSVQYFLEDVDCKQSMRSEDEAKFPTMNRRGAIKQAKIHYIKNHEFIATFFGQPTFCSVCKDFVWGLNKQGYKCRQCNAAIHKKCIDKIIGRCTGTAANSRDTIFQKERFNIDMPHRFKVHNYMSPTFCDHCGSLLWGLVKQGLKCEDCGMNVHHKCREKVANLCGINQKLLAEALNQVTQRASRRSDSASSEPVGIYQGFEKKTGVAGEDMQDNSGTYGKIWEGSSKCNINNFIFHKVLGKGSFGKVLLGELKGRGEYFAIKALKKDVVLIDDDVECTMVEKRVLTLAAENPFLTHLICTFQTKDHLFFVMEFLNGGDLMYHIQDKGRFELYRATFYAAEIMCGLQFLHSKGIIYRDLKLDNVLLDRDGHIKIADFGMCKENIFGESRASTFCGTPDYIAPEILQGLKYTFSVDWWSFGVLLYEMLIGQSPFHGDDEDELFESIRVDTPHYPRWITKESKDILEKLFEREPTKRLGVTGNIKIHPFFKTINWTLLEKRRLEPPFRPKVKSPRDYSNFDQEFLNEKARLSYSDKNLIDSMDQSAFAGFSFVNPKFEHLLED

SMILES	GI50 (NCI-H460; NCI-H460, read-out: pGI50 (converted)) [µM]	Ki [1] [µM]	GI50 (OVCAR-5) [µM]	GI50 (SF-295) [µM]	GI50 (A549) [µM]	GI50 (St-4) [µM]	GI50 [2] [µM]	Ratio Ki (Homo sapiens)	GI50 (HCC 2998) [µM]	GI50 (MKN-45; MKN-45, read-out: pGI50 (converted)) [µM]	GI50 (DMS-273) [µM]	GI50 (MDA-MB-231) [µM]	Ki [3] [µM]	Activity (NCI-H460)	Activity (MKN-45)
CC1(C)CC[C@@H]2CC(=O)O[C@@H](CO)CC(=O)O[C@H](CCCCCCc3ccccc3)C[C@@H]1O2	< 10	0.088	< 10	< 10	< 10	< 10	< 10	5.2	< 10	< 10	< 10	< 10	0.017	–	–
CC(C)[C@@]12C[C@@H](C[C@@H](CCCCc3ccccc3)O1)OC(=O)C[C@H](CO)OC(=O)CCO2	–	0.1	–	–	–	–	–	0.8	–	–	–	–	0.13	Active	Active
CC1(C)CC[C@@H]2CC(=O)O[C@@H](CO)CC(=O)O[C@@H]3C[C@@H](CCCCc4ccccc4)O[C@@]1(C3)O2	–	–	–	–	–	–	–	12	–	–	–	–	–	–	–
